Laboratory results from ChEMBL document CHEMBL1135537, “Design, synthesis, and biological evaluation of indolequinone phosphoramidate prodrugs targeted to DT-diaphorase” (2002).

Key:
[1] = target: NAD(P)H dehydrogenase [quinone] 1 (Homo sapiens) (UniProt P15559); assay: Kinetic parameter Kcat was reported against DT-diaphorase
Outline: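 Recombinant purified human DTD in Tris buffer (0.05 M, pH 7.6) with dithiothreitol (0.01 mM), NADH (1 mM), cytochrome c (55 μM) and varied indolequinone in DMSO. Run at 25 °C, started with enzyme, in triplicate. Cytochrome c reduction was followed at 550 nm, with no-enzyme background rates. kcat came from Hanes plots of initial linear rates (ε 1.85 × 10^4 M-1 cm-1). Values average ≥2 experiments.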

A498 = assay: Growth inhibitory activity against A498-2LM human solid tumor cell line using MTT assay; assay type: functional
Outline: (§1)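 MTT assay. Cells were seeded at (1-2) × 10^4 per well and left to attach for 24 h. Compound was taken up in DMSO and serially diluted in medium, keeping final DMSO at 1% or less, then exposed for 72 h. MTT was added for 4–5 h, formazan was dissolved in DMSO, and absorbance was read at 570 nm. GI50 was taken from percent-of-control versus concentration plots; each compound was assayed twice and the results averaged.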

BE = assay: Inhibitory concentration that reduces clonogenic survival by 2 log units (99%) 2-hour after drug treatment in BE human colon carcinoma cell line.; assay type: functional
Outline: (§2)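 Clonogenic assay. Exponentially growing cells at 1–1.2 × 10^5 cells/mL in serum-free MEM with 0.02 M HEPES were exposed for 2 h at 37 °C, 5% CO2, to five final concentrations. Ethanol was the vehicle at 1% final, with an ethanol-only control. Cells were then rinsed, plated at 2–3 densities in five replicates and grown 10 days. Crystal-violet-stained colonies of ≥50 cells were counted, and LC99 was read from log surviving fraction versus concentration. Runs were done at least twice and averaged.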

HT-29 [2] = assay: Inhibitory concentration that reduces clonogenic survival by 2 log units (99%) 2-hour after drug treatment in HT-29 human colon carcinoma cell line.; assay type: functional; outline: as §2
HT-29 [3] = assay: Growth inhibitory activity against HT-29 human solid tumor cell line using MTT assay; assay type: functional; outline: as §1
MDA-MB-231 = assay: Growth inhibitory activity against human MDA-231 cell line using MTT assay.; assay type: functional; outline: as §1
MIA PaCa-2 = assay: Growth inhibitory activity against PaCa-2 human solid tumor cell line using MTT assay; assay type: functional; outline: as §1
UMUC3 = assay: Growth inhibitory activity against UMUC3 human solid tumor cell line using MTT assay; assay type: functional; outline: as §1
[4] = Selectivity ratio of LC99 of BE to LC99 of HT-29; assay type: functional
Outline: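 Ratio of the BE LC99 to the HT-29 LC99, both from a 2 h clonogenic exposure in serum-free MEM/HEPES with 1% ethanol vehicle. Colonies of ≥50 cells were counted after 10 days, and LC99 was taken from log surviving fraction versus concentration plots.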

A549 = assay: Growth inhibitory activity against A549 human solid tumor cell line using MTT assay; assay type: functional; outline: as §1
PC-3 = assay: Growth inhibitory activity against human PC-3 cell line using MTT assay.; assay type: functional; outline: as §1

Sequence of NAD(P)H dehydrogenase [quinone] 1 (Homo sapiens) (P15559 whole entry): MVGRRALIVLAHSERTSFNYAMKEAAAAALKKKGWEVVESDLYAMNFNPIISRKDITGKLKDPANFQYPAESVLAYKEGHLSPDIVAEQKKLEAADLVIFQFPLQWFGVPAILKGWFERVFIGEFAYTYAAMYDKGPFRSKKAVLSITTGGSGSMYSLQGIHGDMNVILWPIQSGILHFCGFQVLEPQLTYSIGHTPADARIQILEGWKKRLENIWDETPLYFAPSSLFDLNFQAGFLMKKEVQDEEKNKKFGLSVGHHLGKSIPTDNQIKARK

SMILES | k cat [1] [s⁻¹] | GI50 (A498) [nM] | LC99 (BE) [µM] | LC99 (HT-29 [2]) [µM] | GI50 (HT-29 [3]) [nM] | GI50 (MDA-MB-231) [nM] | GI50 (MIA PaCa-2) [nM] | GI50 (UMUC3) [nM] | Selectivity [4] | GI50 (A549) [nM] | GI50 (PC-3) [nM]
COC1=CC(=O)c2c(c(CO)cn2C)C1=O | 136 | – | – | – | – | – | – | – | – | – | –
COC1=CC(=O)c2c(c(COP(N)(=O)N(CCBr)CCBr)cn2C)C1=O (stereo unspecified) | – | 1000 | 0.47 | 0.24 | 240 | 190 | 220 | 10 | 2 | 400 | 650
COC1=CC(=O)c2c(cc(COP(=O)(N(C)CCBr)N(C)CCBr)n2C)C1=O | 1.28 | 2300 | 2 | 0.35 | 200 | 840 | 8 | 17 | 6 | 1700 | 940
COC1=CC(=O)c2c(c(COC(C)=O)cn2C)C1=O | 4 | 37 | 5.3 | 0.54 | 3 | 250 | 4 | 7 | 10 | 440 | 5
COC1=CC(=O)c2c(cc(COP(N)(=O)N(CCBr)CCBr)n2C)C1=O (stereo unspecified) | 1.6 | 200 | 4.2 | 0.077 | 61 | 1600 | 15 | 2 | 65 | 3 | 490
COC1=CC(=O)c2c(c(COP(=O)(N(C)CCBr)N(C)CCBr)cn2C)C1=O | – | 340 | 0.14 | 0.07 | 65 | 40 | 25 | 2 | 2 | 23 | 66
CC1=CC(=O)c2ccccc2C1=O | 960 | – | – | – | – | – | – | – | – | – | –
COC1=CC(=O)c2c(cc(COP(N)(=O)N(CCCl)CCCl)n2C)C1=O (stereo unspecified) | 2.6 | 980 | 7.6 | 0.11 | 210 | 870 | 31 | 10 | 69 | 22 | 260
COC1=CC(=O)c2c(c(COP(N)(=O)N3CCOCC3)cn2C)C1=O (stereo unspecified) | – | 1200 | >100 | >100 | 7700 | 9300 | 9800 | 8200 | – | 12000 | 15000
COC1=CC(=O)c2c(cc(CO)n2C)C1=O | 77 | – | – | – | – | – | – | – | – | – | –
COC1=CC(=O)c2c(cc(COC(C)=O)n2C)C1=O | 30 | 34000 | >100 | >100 | 34000 | > 38000 | 35000 | 9600 | – | 26000 | > 38000
COC1=CC(=O)c2c(cc(COP(N)(=O)N3CCOCC3)n2C)C1=O (stereo unspecified) | 4.9 | 12000 | >100 | >100 | 15000 | 13000 | 10000 | 10000 | – | 45000 | 14000
